In brackets after ≈: the same amount, converted by molar mass.
Legend:
Type in all cases: functional
Pseudomonas aeruginosa [1] = experiment: Antimicrobial activity against ampD, ampDh2, ampDh3 and ampG deficient Pseudomonas aeruginosa PAO1 after 16 to 20 hrs by broth microdilution method in presence of 120 uM carbonyl cyanide m-chlorophenyl-hydrazone
Outline: (§1)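 CLSI broth microdilution in Mueller-Hinton broth with serial antibiotic dilutions. CCCP was added from a 10 mM DMSO stock to 120 μM final, then the bacterial culture was added as inoculum (about 10^4 cells from OD600 0.5 starter cultures). MIC was the lowest concentration preventing growth after 16 to 20 h at 37°C, run in triplicate.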

Pseudomonas aeruginosa [2] = experiment: Antimicrobial activity against ampG deficient Pseudomonas aeruginosa PAO1 harboring pZY0908 conferring resistance to gentamycin after 16 to 20 hrs by broth microdilution method
Outline: (§2)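 CLSI broth microdilution in Mueller-Hinton broth, serial 2-fold antibiotic dilutions. Inoculum about 10^4 cells per well, taken from starter cultures grown to OD600 0.5. MIC was the lowest antibiotic concentration preventing growth after 16 to 20 h at 37°C. Each MIC was determined in triplicate.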

Pseudomonas aeruginosa [3] = experiment: Antimicrobial activity against ampGh1 deficient Pseudomonas aeruginosa PAO1 after 16 to 20 hrs by broth microdilution method; outline: as §2
Pseudomonas aeruginosa [4] = experiment: Antimicrobial activity against ampG deficient Pseudomonas aeruginosa PAK harboring pZY0901 conferring resistance to gentamycin after 16 to 20 hrs by broth microdilution method; outline: as §2
Pseudomonas aeruginosa [5] = experiment: Antimicrobial activity against ampG deficient Pseudomonas aeruginosa PAO1 after 16 to 20 hrs by broth microdilution method in presence of 120 uM carbonyl cyanide m-chlorophenyl-hydrazone; outline: as §1
Pseudomonas aeruginosa [6] = experiment: Antimicrobial activity against ampGh1 deficient Pseudomonas aeruginosa PAO1 after 16 to 20 hrs by broth microdilution method in presence of 120 uM carbonyl cyanide m-chlorophenyl-hydrazone
Outline: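 Serial 2-fold dilutions of β-lactam in Mueller-Hinton broth with CCCP added from a 10 mM DMSO stock to 120 μM final; inoculum about 10^4 cells from cultures grown to OD600 0.5; MIC taken as lowest concentration preventing growth after 16 to 20 h at 37°C; triplicate.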

Pseudomonas aeruginosa [7] = experiment: Antimicrobial activity against ampG deficient Pseudomonas aeruginosa PAO1 harboring pZY0901 conferring resistance to gentamycin after 16 to 20 hrs by broth microdilution method in presence of 120 uM carbonyl cyanide m-chlorophenyl-hydrazone; outline: as §1
Pseudomonas aeruginosa [8] = experiment: Antimicrobial activity against ampD, ampDh2, ampDh3 and ampGh1 deficient Pseudomonas aeruginosa PAO1 after 16 to 20 hrs by broth microdilution method in presence of 120 uM carbonyl cyanide m-chlorophenyl-hydrazone; outline: as §1
Pseudomonas aeruginosa [9] = experiment: Antimicrobial activity against ampD, ampDh2, ampDh3 deficient Pseudomonas aeruginosa PAO1 after 16 to 20 hrs by broth microdilution method in presence of 120 uM carbonyl cyanide m-chlorophenyl-hydrazone; outline: as §1
Pseudomonas aeruginosa [10] = experiment: Antimicrobial activity against ampG deficient Pseudomonas aeruginosa PAK harboring pUCP24 conferring resistance to gentamycin after 16 to 20 hrs by broth microdilution method in presence of 120 uM carbonyl cyanide m-chlorophenyl-hydrazone; outline: as §1
Pseudomonas aeruginosa [11] = experiment: Antimicrobial activity against ampD, ampDh2, ampDh3 and ampG deficient Pseudomonas aeruginosa PAO1 harboring pUCP24 conferring resistance to gentamycin after 16 to 20 hrs by broth microdilution method in presence of 120 uM carbonyl cyanide m-chlorophenyl-hydrazone; outline: as §1
Pseudomonas aeruginosa [12] = experiment: Antimicrobial activity against ampD, ampDh2, ampDh3 and ampG deficient Pseudomonas aeruginosa PAO1 harboring pZY0901 conferring resistance to gentamycin after 16 to 20 hrs by broth microdilution method; outline: as §2
Pseudomonas aeruginosa [13] = experiment: Antimicrobial activity against ampD, […], ampDh2 deficient Pseudomonas aeruginosa PAO1 after 16 to 20 hrs by broth microdilution method; outline: as §2
Pseudomonas aeruginosa [14] = experiment: Antimicrobial activity against ampG deficient Pseudomonas aeruginosa PAK harboring pUCP24 conferring resistance to gentamycin after 16 to 20 hrs by broth microdilution method; outline: as §2
Pseudomonas aeruginosa [15] = experiment: Antimicrobial activity against ampG, ampGh1 deficient Pseudomonas aeruginosa PAO1 after 16 to 20 hrs by broth microdilution method; outline: as §2
Pseudomonas aeruginosa [16] = experiment: Antimicrobial activity against Pseudomonas aeruginosa PAK after 16 to 20 hrs by broth microdilution method
Outline: (§3)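 CLSI broth microdilution: 2-fold serial antibiotic dilutions in Mueller-Hinton broth, inoculated with about 10^4 cells per 100 μl from starter cultures grown to OD600 0.5. MIC is the lowest concentration preventing growth after 16-20 h at 37°C. Triplicate.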

Pseudomonas aeruginosa [17] = experiment: Antimicrobial activity against ampG deficient Pseudomonas aeruginosa PAK after 16 to 20 hrs by broth microdilution method; outline: as §2
Pseudomonas aeruginosa [18] = experiment: Antimicrobial activity against ampG deficient Pseudomonas aeruginosa PAO1 harboring pUCP24 conferring resistance to gentamycin after 16 to 20 hrs by broth microdilution method in presence of 120 uM carbonyl cyanide m-chlorophenyl-hydrazone; outline: as §1
Pseudomonas aeruginosa [19] = experiment: Antimicrobial activity against Pseudomonas aeruginosa PAO1 after 16 to 20 hrs by broth microdilution method; outline: as §3
Pseudomonas aeruginosa [20] = experiment: Antimicrobial activity against ampG, ampGh1 deficient Pseudomonas aeruginosa PAK after 16 to 20 hrs by broth microdilution method; outline: as §2
Pseudomonas aeruginosa [21] = experiment: Antimicrobial activity against ampG deficient Pseudomonas aeruginosa PAO1 harboring pZY0901 conferring resistance to gentamycin after 16 to 20 hrs by broth microdilution method; outline: as §2
Pseudomonas aeruginosa [22] = experiment: Antimicrobial activity against Pseudomonas aeruginosa PAO1 after 16 to 20 hrs by broth microdilution method in presence of 120 uM carbonyl cyanide m-chlorophenyl-hydrazone
Outline: (§4)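 CLSI broth microdilution in Mueller-Hinton broth with CCCP added from a 10 mM DMSO stock to 120 μM final, alongside 2-fold serial antibiotic dilutions. Inoculum from starter cultures grown to OD600 0.5. MIC is the lowest concentration preventing growth after 16-20 h at 37°C. Triplicate.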

Pseudomonas aeruginosa [23] = experiment: Antimicrobial activity against ampD, ampDh2, ampDh3 and ampG deficient Pseudomonas aeruginosa PAO1 after 16 to 20 hrs by broth microdilution method; outline: as §2
Pseudomonas aeruginosa [24] = experiment: Antimicrobial activity against ampG deficient Pseudomonas aeruginosa PAK harboring pZY0901 conferring resistance to gentamycin after 16 to 20 hrs by broth microdilution method in presence of 120 uM carbonyl cyanide m-chlorophenyl-hydrazone; outline: as §1
Pseudomonas aeruginosa [25] = experiment: Antimicrobial activity against ampG, ampGh1 deficient Pseudomonas aeruginosa PAO1 after 16 to 20 hrs by broth microdilution method in presence of 120 uM carbonyl cyanide m-chlorophenyl-hydrazone; outline: as §1
Pseudomonas aeruginosa [26] = experiment: Antimicrobial activity against ampGh1 deficient Pseudomonas aeruginosa PAK after 16 to 20 hrs by broth microdilution method; outline: as §2
Pseudomonas aeruginosa [27] = experiment: Antimicrobial activity against ampD, ampDh2, ampDh3 and ampGh1 deficient Pseudomonas aeruginosa PAO1 after 16 to 20 hrs by broth microdilution method; outline: as §2
Pseudomonas aeruginosa [28] = experiment: Antimicrobial activity against ampD, ampDh2, ampDh3 and ampG deficient Pseudomonas aeruginosa PAO1 harboring pZY0901 conferring resistance to gentamycin after 16 to 20 hrs by broth microdilution method in presence of 120 uM carbonyl cyanide m-chlorophenyl-hydrazone; outline: as §1
Escherichia coli [29] = experiment: Antimicrobial activity against gentamycin resistant Escherichia coli SNO301-1 harboring pEC1C carrying ampC, ampR from Enterobacter cloacae after 16 to 20 hrs by broth microdilution method
Outline: (§5)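 CLSI broth microdilution: serial 2-fold β-lactam dilutions in Mueller-Hinton broth, inoculum about 10^4 cells from starter cultures at OD600 0.5; MIC read as lowest concentration preventing growth after 16 to 20 h at 37°C; triplicate determinations.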

Pseudomonas aeruginosa [30] = experiment: Antimicrobial activity against ampD, ampDh2, ampDh3 and ampG deficient Pseudomonas aeruginosa PAO1 harboring pUCP24 conferring resistance to gentamycin after 16 to 20 hrs by broth microdilution method; outline: as §2
Pseudomonas aeruginosa [31] = experiment: Antimicrobial activity against ampG deficient Pseudomonas aeruginosa PAK after 16 to 20 hrs by broth microdilution method in presence of 120 uM carbonyl cyanide m-chlorophenyl-hydrazone; outline: as §1
Pseudomonas aeruginosa [32] = experiment: Antimicrobial activity against ampG deficient Pseudomonas aeruginosa PAO1 harboring pUCP24 conferring resistance to gentamycin after 16 to 20 hrs by broth microdilution method; outline: as §2
Pseudomonas aeruginosa [33] = experiment: Antimicrobial activity against Pseudomonas aeruginosa PAK after 16 to 20 hrs by broth microdilution method in presence of 120 uM carbonyl cyanide m-chlorophenyl-hydrazone; outline: as §4
Escherichia coli [34] = experiment: Antimicrobial activity against kanamycin resistant Escherichia coli SNO301-1 harboring pEC1C carrying ampC, ampR from Enterobacter cloacae after 16 to 20 hrs by broth microdilution method; outline: as §5
Pseudomonas aeruginosa [35] = experiment: Antimicrobial activity against ampG, ampGh1 deficient Pseudomonas aeruginosa PAK after 16 to 20 hrs by broth microdilution method in presence of 120 uM carbonyl cyanide m-chlorophenyl-hydrazone; outline: as §1
Escherichia coli [36] = experiment: Antimicrobial activity against tetracycline resistant Escherichia coli SNO301-1 harboring pEC1C carrying ampC, ampR from Enterobacter cloacae after 16 to 20 hrs by broth microdilution method; outline: as §5
Pseudomonas aeruginosa [37] = experiment: Antimicrobial activity against ampG deficient Pseudomonas aeruginosa PAO1 after 16 to 20 hrs by broth microdilution method; outline: as §2
Pseudomonas aeruginosa [38] = experiment: Antimicrobial activity against ampGh1 deficient Pseudomonas aeruginosa PAK after 16 to 20 hrs by broth microdilution method in presence of 120 uM carbonyl cyanide m-chlorophenyl-hydrazone; outline: as §1

## CO/N=C(\C(=O)N[C@@H]1C(=O)N2C(C(=O)O)=C(COC(C)=O)CS[C@H]12)c1csc(N)n1 [CEFOTAXIME]
Pseudomonas aeruginosa [1]
  MIC: 4 µg/mL
Pseudomonas aeruginosa [2]
  MIC: 8 µg/mL (≈ 17.6 µM)
Pseudomonas aeruginosa [3]
  MIC: 16 µg/mL (≈ 35.1 µM)
Pseudomonas aeruginosa [4]
  MIC: 512 µg/mL (≈ 1120 µM)
Pseudomonas aeruginosa [5]
  MIC: 4 µg/mL
Pseudomonas aeruginosa [6]
  MIC: 8 µg/mL
Pseudomonas aeruginosa [7]
  MIC: 128 µg/mL
Pseudomonas aeruginosa [8]
  MIC: 64 µg/mL
Pseudomonas aeruginosa [9]
  MIC: 64 µg/mL
Pseudomonas aeruginosa [10]
  MIC: 4 µg/mL
Pseudomonas aeruginosa [11]
  MIC: 4 µg/mL
Pseudomonas aeruginosa [12]
  MIC: 512 µg/mL (≈ 1120 µM)
Pseudomonas aeruginosa [13]
  MIC: 512 µg/mL (≈ 1120 µM)
Pseudomonas aeruginosa [14]
  MIC: 4 µg/mL (≈ 8.78 µM)
Pseudomonas aeruginosa [15]
  MIC: 8 µg/mL (≈ 17.6 µM)
Pseudomonas aeruginosa [16]
  MIC: 8 µg/mL (≈ 17.6 µM)
Pseudomonas aeruginosa [17]
  MIC: 8 µg/mL (≈ 17.6 µM)
Pseudomonas aeruginosa [18]
  MIC: 4 µg/mL
Pseudomonas aeruginosa [19]
  MIC: 16 µg/mL (≈ 35.1 µM)
Pseudomonas aeruginosa [20]
  MIC: 8 µg/mL (≈ 17.6 µM)
Pseudomonas aeruginosa [21]
  MIC: 256 µg/mL (≈ 562 µM)
Pseudomonas aeruginosa [22]
  MIC: 8 µg/mL
Pseudomonas aeruginosa [23]
  MIC: 4 µg/mL (≈ 8.78 µM)
Pseudomonas aeruginosa [24]
  MIC: 256 µg/mL
Pseudomonas aeruginosa [25]
  MIC: 4 µg/mL
Pseudomonas aeruginosa [26]
  MIC: 8 µg/mL (≈ 17.6 µM)
Pseudomonas aeruginosa [27]
  MIC: 256 µg/mL (≈ 562 µM)
Pseudomonas aeruginosa [28]
  MIC: 64 µg/mL
Escherichia coli [29]
  MIC: 32 µg/mL (≈ 70.3 µM)
Pseudomonas aeruginosa [30]
  MIC: 4 µg/mL (≈ 8.78 µM)
Pseudomonas aeruginosa [31]
  MIC: 4 µg/mL
Pseudomonas aeruginosa [32]
  MIC: 8 µg/mL (≈ 17.6 µM)
Pseudomonas aeruginosa [33]
  MIC: 8 µg/mL
Escherichia coli [34]
  MIC: 64 µg/mL (≈ 141 µM)
Pseudomonas aeruginosa [35]
  MIC: 4 µg/mL
Escherichia coli [36]
  MIC: < 2 µg/mL
Pseudomonas aeruginosa [37]
  MIC: 8 µg/mL (≈ 17.6 µM)
Pseudomonas aeruginosa [38]
  MIC: 8 µg/mL

## CC(C)(O/N=C(\C(=O)N[C@@H]1C(=O)N2C(C(=O)[O-])=C(C[n+]3ccccc3)CS[C@H]12)c1csc(N)n1)C(=O)O [CEFTAZIDIME]
Pseudomonas aeruginosa [2]
  MIC: 1 µg/mL (≈ 1.83 µM)
Pseudomonas aeruginosa [3]
  MIC: 1 µg/mL (≈ 1.83 µM)
Pseudomonas aeruginosa [4]
  MIC: 32 µg/mL (≈ 58.5 µM)
Pseudomonas aeruginosa [12]
  MIC: 32 µg/mL (≈ 58.5 µM)
Pseudomonas aeruginosa [13]
  MIC: 32 µg/mL (≈ 58.5 µM)
Pseudomonas aeruginosa [14]
  MIC: 1 µg/mL (≈ 1.83 µM)
Pseudomonas aeruginosa [15]
  MIC: 1 µg/mL (≈ 1.83 µM)
Pseudomonas aeruginosa [16]
  MIC: 1 µg/mL (≈ 1.83 µM)
Pseudomonas aeruginosa [17]
  MIC: 1 µg/mL (≈ 1.83 µM)
Pseudomonas aeruginosa [19]
  MIC: 1 µg/mL (≈ 1.83 µM)
Pseudomonas aeruginosa [20]
  MIC: 1 µg/mL (≈ 1.83 µM)
Pseudomonas aeruginosa [21]
  MIC: 16 µg/mL (≈ 29.3 µM)
Pseudomonas aeruginosa [23]
  MIC: 1 µg/mL (≈ 1.83 µM)
Pseudomonas aeruginosa [26]
  MIC: 1 µg/mL (≈ 1.83 µM)
Pseudomonas aeruginosa [27]
  MIC: 32 µg/mL (≈ 58.5 µM)
Pseudomonas aeruginosa [30]
  MIC: 1 µg/mL (≈ 1.83 µM)
Pseudomonas aeruginosa [32]
  MIC: 1 µg/mL (≈ 1.83 µM)
Pseudomonas aeruginosa [37]
  MIC: 1 µg/mL (≈ 1.83 µM)
